Experimental data published in article PMC8258284 (Infection & Chemotherapy, 2021).
Where “and” joins values, the source holds several entries; their conditions need not be identical. Equal values may be shown once. Entries after “also recorded” stand apart in the source; their conditions may differ. Where a name gives a salt, the structure may show the parent alone. Marks after values point to notes of the source that are not given here.

How the values were obtained:
THP-1 cell = THP-1 cell toxicity; type: cell-based, Human
Summary of the method: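 Non-infected THP-1 cells were PMA-transformed (72 h) and seeded at 8 × 10^5 cells/mL. Treated 24 h with NE serial dilutions (1:2–1:1,000), vehicle, or ClAlPc/PM solutions. Irradiated at 37°C with 400–700 nm light, 32 min, 5 J/cm2, or left non-irradiated, then incubated 24 h in the dark. Viability read by MTT; % toxicity calculated relative to untreated controls.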

[1] = tested on: Promastigotes of L. (V.) braziliensis (MHOM/BR/75/M2903); test: Promastigote inhibition; type: cell-based, Leishmania (Viannia) braziliensis
[2] = tested on: Intracellular amastigotes of L. (V.) braziliensis; test: Intracellular amastigote inhibition in transformed THP-1 cells; type: cell-based, Leishmania (Viannia) braziliensis
Summary of the method: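 PMA-differentiated (72 h) THP-1 cells infected with latent-phase L. (V.) braziliensis MHOM/BR/75/M2903 promastigotes, 8 × 10^5 cells/mL. Exposed 24 h to NE serial dilutions (1:2–1:1,000), vehicle, ClAlPc (0.04–20 µM) or PM (244.0–121,827.0 µM) solutions. Then 400–700 nm light, 32°C, 32 min, 5 J/cm2, or kept non-irradiated, followed by 24 h dark. Giemsa counts of infected/uninfected cells give % inhibition versus untreated controls. PI = % inhibition at 0 J/cm2 / % at 5 J/cm2.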

[3] = type: in vivo, BALB/c mice; conditions: range over organs after topical NE treatment; listed as PM
Summary of the method: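 Healthy female BALB/c mice, 7–9 weeks (N = 3/group), received 50 μL NE topically at the tail base every three days for 15 days. ClAlPc groups were irradiated (672 ± 40 nm, 7 min, 20 J/cm2) 30 min post-application. Six days after treatment, liver, spleen, kidney and treated skin (20–25 mg) were macerated, sonicated and centrifuged 10 min at 10,000 rpm. Supernatants were taken up in Trizma buffer pH 7.8, and PM was measured by C18 HPLC after 1-fluoro-2,4-dinitrobenzene derivatization.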

cutaneous leishmaniasis = conditions: different CL topical formulations alone or combined; cited from earlier work
[4] = Ex vivo skin permeation and retention test; type: in vitro ADME, mice
[5] = dilution 1,000, PDT + (5 J/cm^2)
[6] = dilution 100 (0.4 µM ClAlPc), PDT + (5 J/cm^2)

Compound	% of inhibition (mean ± SD), THP-1 cell (THP-1 cell; dilution 2, PDT + (5 J/cm^2)) [%]	% of inhibition (mean ± SD), THP-1 cell (THP-1 cell; dilution 2, PDT −) [%]	% of inhibition (mean ± SD), THP-1 cell (THP-1 cell; dilution 10, PDT + (5 J/cm^2)) [%]	% of inhibition (mean ± SD), THP-1 cell (THP-1 cell; dilution 10, PDT −) [%]	% of inhibition (mean ± SD), THP-1 cell (THP-1 cell; dilution 100, PDT + (5 J/cm^2)) [%]	% of inhibition (mean ± SD), THP-1 cell (THP-1 cell; dilution 100, PDT −)	% of inhibition (mean ± SD), THP-1 cell (THP-1 cell; [5]) [%]	% of inhibition (mean ± SD), THP-1 cell (THP-1 cell; dilution 1,000, PDT −) [%]	% of inhibition (mean ± SD), Promastigotes ([1]; dilution 2, PDT + (5 J/cm^2)) [%]	% of inhibition (mean ± SD), Promastigotes ([1]; dilution 2, PDT −) [%]	% of inhibition (mean ± SD), Promastigotes ([1]; dilution 10, PDT + (5 J/cm^2)) [%]	% of inhibition (mean ± SD), Promastigotes ([1]; dilution 10, PDT −) [%]	% of inhibition (mean ± SD), Promastigotes ([1]; dilution 100, PDT −) [%]	% of inhibition (mean ± SD), Promastigotes [1, 5] [%]	% of inhibition (mean ± SD), Promastigotes ([1]; dilution 1,000, PDT −) [%]	% of inhibition (mean ± SD), Intracellular amastigotes ([2]; dilution 50, PDT + (5 J/cm^2)) [%]	% of inhibition (mean ± SD), Intracellular amastigotes ([2]; dilution 50, PDT −) [%]	% of inhibition (mean ± SD), Intracellular amastigotes [2, 6] [%]	% of inhibition (mean ± SD), Intracellular amastigotes ([2]; dilution 100, PDT −) [%]	% of inhibition (mean ± SD), Intracellular amastigotes ([2]; dilution 300, PDT + (5 J/cm^2))	further results
NC[C@@H]1O[C@H](O[C@H]2[C@@H](O)[C@H](O[C@@H]3[C@@H](O)[C@H](N)C[C@H](N)[C@H]3O[C@H]3O[C@H](CO)[C@@H](O)[C@H](O)[C@H]3N)O[C@@H]2CO)[C@H](N)[C@@H](O)[C@@H]1O [PM (s), paromomycin sulfate]	78.7 ± 5.3	79.2 ± 3.0	34.3 ± 5.2	33.1 ± 3.5	18.6 ± 5.1	17.9 ± 8.0^a %	0.7 ± 1.0	0.3 ± 0.6	78.7 ± 5.9	78.5 ± 3.3	98.5 ± 1.4	98.4 ± 1.6	99.9 ± 0.0	100	100	54.1 ± 2.6	60.6 ± 2.4	46.6 ± 2.8	48.5 ± 5.8	30.3 ± 2.8%	% of inhibition (mean ± SD), Promastigotes [1, 6]: 99.9 ± 0.0%; % of inhibition (mean ± SD), Intracellular amastigotes ([2]; dilution 300, PDT −): 27.3 ± 8.1%; % of inhibition (mean ± SD), Intracellular amastigotes ([2]; dilution 500, PDT + (5 J/cm^2)): 0%; % of inhibition (mean ± SD), Intracellular amastigotes ([2]; dilution 500, PDT −): 2.3 ± 1.1%; Concentrations of PM detected in organs [3]: 27.3 - 292.5 μM/25 mg and 27.26 - 292.49 μM/25 mg; Healing rates (clinical efficacy) (cutaneous leishmaniasis): 53.3 to 90.0%
chloroaluminium phthalocyanine [ClAlPc (s)]	97.8 ± 0.6	4.5 ± 1.7	97.6 ± 0.5	0	49.1 ± 4.8	0%	13.8 ± 4.1	0	100	0.3 ± 0.7	100	1.0 ± 1.0	0	0	0	93.4 ± 2.8	2.8 ± 0.3	65.8 ± 4.7	0.5 ± 0.8	21.8 ± 7.0^a %	% of inhibition (mean ± SD), Intracellular amastigotes ([2]; dilution 300, PDT −): 0.4 ± 0.0%; % of inhibition (mean ± SD), Intracellular amastigotes ([2]; dilution 500, PDT + (5 J/cm^2)): 6.9 ± 2.1^a %; % of inhibition (mean ± SD), Intracellular amastigotes ([2]; dilution 500, PDT −): 0%; ClAlPc retained in the epidermis/dermis ([4]; after 24 h): 26.27 μM/cm^2; ClAlPc retained by the stratum corneum ([4]; after 24 h, tape stripping): 143.97 μM/cm^2; ClAlPc skin permeation (receptor compartment) ([4]; any time point up to 24 h): No skin ClAlPc permeation was observed; also recorded: did not permeate through the skin
